Compound activity: PubChem BioAssay, several laboratories
UCH37 inh = inhibitors of human deubiquitinating enzyme UCH37 | Q9Y5K5 | AID 588478 | inhibition, % (test concentration not listed) | purified proteasome/UCH37, Ub-AMC cleavage fluorescence | 330,000 compounds, 0.33% hits;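 active = mean inhibition over replicate wells above about 20%, limit read from the data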;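 note: 0% = compound-free wells with enzyme and 100% = wells lacking proteasome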
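Material: Human UCH37 enzyme supplied as purified proteasome complex | Schedule: 30 min preincubation with enzyme, 25 min cleavage at room temperature | Detection: AMC fluorescence 355/460 nm | Measure: % inhibition of Ub-AMC cleavage fluorescence | Controls: Wells without proteasome as full block, compound-free enzyme plus substrate as uninhibited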
TDP2 absorb = blocks human TDP2 phosphodiesterase activity | O95551 | recombinant TDP2, T5PNP hydrolysis, p-nitrophenol absorbance 415 nm | inhibition, % at 12.8 µM | 370,000 compounds, 0.34% hits | AID 720702;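 active = inhibition above the mean of all tested compounds plus 3 SD, set per campaign, cut at about 25% in these data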;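 note: 0% = DMSO with enzyme and 100% = buffer with substrate but no TDP2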
Target sequence (O95551 whole entry, looked up): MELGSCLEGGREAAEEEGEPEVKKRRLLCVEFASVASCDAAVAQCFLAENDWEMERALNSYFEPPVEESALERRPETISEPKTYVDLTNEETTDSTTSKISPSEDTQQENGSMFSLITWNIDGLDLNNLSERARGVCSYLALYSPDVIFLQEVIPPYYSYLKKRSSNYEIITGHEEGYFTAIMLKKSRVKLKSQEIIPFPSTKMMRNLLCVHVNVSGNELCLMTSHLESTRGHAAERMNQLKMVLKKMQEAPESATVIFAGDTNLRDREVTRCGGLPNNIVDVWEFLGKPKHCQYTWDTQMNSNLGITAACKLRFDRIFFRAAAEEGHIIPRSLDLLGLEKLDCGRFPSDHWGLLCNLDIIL
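System: recombinant human TDP2 / Amount: 120 nM TDP2 per well / Also added: 5 mM T5PNP chromogenic substrate / Doses: 12.8 µM single point, 1% DMSO / Incubation: 2 h at 37 °C / Detection: p-Nitrophenol epi absorbance / Evaluation: % inhibition relative to enzyme-containing and enzyme-free wells / Repeats: singlicate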
CASP6 VEID inh = inhibitors of human caspase-6; 350,000 compounds, 0.53% hits; purified caspase-6, Z-VEID-R110 cleavage fluorescence; inhibition, % at 12.5 µM; P55212; AID 686996;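 active = mean inhibition across replicates at least about 35%, with every replicate also reaching that limit, limit read from the data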;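 note: 0% = median of neutral control wells and 100% = no fluorescence left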
Target sequence (P55212 24-179 limits assumed): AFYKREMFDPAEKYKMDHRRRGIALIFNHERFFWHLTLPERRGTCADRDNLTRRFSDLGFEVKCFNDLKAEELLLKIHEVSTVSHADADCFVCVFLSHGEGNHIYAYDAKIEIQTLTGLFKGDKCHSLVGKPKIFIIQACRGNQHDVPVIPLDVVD
Target sequence (P55212 194-293 limits assumed): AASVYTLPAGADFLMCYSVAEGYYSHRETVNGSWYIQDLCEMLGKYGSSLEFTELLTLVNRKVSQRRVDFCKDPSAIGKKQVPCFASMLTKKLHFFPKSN
NSD2 inh = inhibitors of human histone methyltransferase NSD2; NSD2 peptide methylation, AlphaScreen, 120 min; inhibition, % at 12.5 µM; 310,000 compounds, 0.54% hits; AID 743445; in the data active = inhibition above about 50%
LEDGF integ inh = blocks HIV-1 LEDGF/p75-dependent DNA integration | TR-FRET IN-LEDGF/p75 DNA integration, Eu/Cy5 | 370,000 compounds, 0.64% hits | inhibition, % at 3.7 µM;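 active = inhibition above the screen-wide mean plus 3 SD, cut at about 13% in these data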;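 note: signal is the Cy5 over europium emission ratio at 671 and 618 nm; 0% = plate median of compound wells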
UCH37 reconfirm = reconfirmed inhibitor of human deubiquitinase UCH37 | 480 compounds, 27% hits | shares compounds with UCH37 inh | inhibition, % at 20 µM | Proteasome-bound UCH37, Ub-AMC cleavage fluorescence;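 active = average inhibition over replicates above about 50%, so the earlier screening hit is confirmed, limit read from the data; inactive = the rest, counted as false positives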;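 note: based on cleavage rate fitted by regression over a 30 min kinetic read; 0% = proteasome plus Ub-AMC and 100% = Ub-AMC without proteasome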
The depositor's hits bear a star; / = no result shown; ! = not confirmed by another sample. The list is not random: actives were taken first. Their share in the collection is about 1.3%.

SMILES	UCH37 inh	TDP2 absorb	CASP6 VEID inh	NSD2 inh	LEDGF integ inh	UCH37 reconfirm
COc1ccc(-c2nn(-c3ccccc3)cc2CO)cc1	1	-6	/	32	-1	/
Cc1cc(C)nc(SCC(=O)Nc2ncc(C(F)(F)F)cc2Cl)n1	-5	-5	/	0	-1	/
COc1cc(C=Nn2c(-c3ccccc3)n[nH]c2=S)ccc1O	6	/	/	/	/	/
COc1ncccc1C(=O)Nc1c(-c2ccccc2)[nH][nH]c1=O	/	15	2	/	4	/
COCCCn1c(=C(C#N)C(=O)NC(C)C)sc(=Cc2ccccc2OC(F)F)c1=O	-12	/	/	/	/	/
Brc1ccc(-c2nc(-c3ccccc3)no2)o1	0	-7	/	-1	0	/
C=CCn1c(=S)[nH]c2scc(-c3ccc(C)o3)c2c1=O	2	5	2	8	1	/
CC(=O)N(N=C1Sc2ccccc2C1=O)c1cccc(C)c1	81*	/	/	/	/	72*
O=C(NN=C1C2CC3CC(C2)CC1C3)c1ccncc1	2	0	/	-4	-1	/
Oc1ccc2ccccc2c1C=Nc1nc2c(s1)CCCC2	42*	/	/	/	/	25
COc1ccc(NC(=O)c2cncc(Br)c2)c(S(=O)(=O)N2CCOCC2)c1	35*	-6	/	-3	1	6
CC(=O)Nc1ccc(S(=O)(=O)N2CCC(c3nc4ccc(C)cc4[nH]3)CC2)cc1	28*	-12	/	4	-6	12
CC(=O)Nc1ccc(Sc2ccc([N+](=O)[O-])o2)cc1	28*	-6	10	15	6	26
N=C1/C(=C/c2ccc(-c3cccc(C(=O)O)c3)o2)C(=O)N=C2SC=C(c3ccccc3)N12	26*	4	-2	/	24*	66*
CN(C)c1ccc(C(C(=O)NC2CCCCC2)N(Cc2ccco2)C(=O)c2snc(C(N)=O)c2N)cc1 (configuration not stated)	68*	-15	-1	11	-7	-21
COc1ccc(C=NNC(=O)CNC(=O)C2COc3ccccc3O2)cc1OC (configuration not stated)	2	/	/	/	/	/
NC(=O)c1cc(N)ccc1N1CCCC1	-30	11	5	51*	6	/
CC(=NNC(=O)c1ccc(CN2CCOCC2)cc1)c1ccc([N+](=O)[O-])cc1	1	/	/	/	/	/
N#CC1=C(N)NC(SCC(=O)Nc2ccccc2)=C(C#N)C12CCCC2	38*	6	/	1	2	34
COC(=O)C1SCC2C(=O)N(Cc3ccc(Cl)c(Cl)c3)CC(=O)N21 (configuration not stated)	29*	3	0	-1	1	21
CN(C)CCCN(C(=O)c1ccc([N+](=O)[O-])s1)c1nc2cc3c(cc2s1)OCCO3	56*	6	84*	12	0	4
O=C1C=C(Nc2ccccc2)c2ccccc2C1=O	65*	22	97*	5	11	43
Cc1c(C#N)c(O)n(C)c(=O)c1N=Nc1ccc(S(N)(=O)=O)cc1	4	0	2	6	-6	/
CC(Cc1ccccc1)=NNC(=O)CNC(=O)c1ccccc1O	-10	/	/	/	/	/
COc1cc(OC)c([N+](=O)[O-])cc1C=NNC(=O)c1ccncc1	44*	/	/	/	/	15
SMILES	UCH37 inh	TDP2 absorb	CASP6 VEID inh	NSD2 inh	LEDGF integ inh	UCH37 reconfirm
O=C1C(Cl)=C(Nc2ccc3cn[nH]c3c2)C(=O)c2ccccc21	46*	4	4	/	8	13
N#CC(C#N)=C(N)/C(C#N)=C/c1cc(O)c(O)c(O)c1	/	-4	41*	/	5	/
Cc1ccccc1OCC(=O)NCc1ccccc1	41*	-7	0	1	0	15
CCCC1=C(C(=O)OCC)C(c2ccc(OC)c(C)c2OC)C(C#N)=C(N)O1 (configuration not stated)	31*	-1	/	30	4	-39
COc1ccc(C(=O)CSc2nc3c(c(=O)n(C)c(=O)n3C)n2C)cc1	6	/	/	/	/	/
COC(=O)c1ccccc1NC1=C/C(=N\S(=O)(=O)c2cccs2)c2ccccc2C1=O	30*	12	1	10	1	55*!
COc1ccc(N(N=C2Sc3ccccc3C2=O)C(C)=O)cc1	78*	/	/	/	/	29
COc1ccc(N(CC(=O)NN=Cc2cccc3c2OCCO3)S(=O)(=O)c2ccc(NC(C)=O)cc2)cc1	-6	/	/	/	/	/
CCOc1cccc(=O)c2c(C)n(CC(=O)c3ccccc3)c(C)c12	5	13	4	1	8	/
CCOc1ccc(-n2c(=S)sc3c(=O)[nH]c(SCC(=O)N4CCC(C)CC4)nc32)cc1	11	14	43*	5	0	/
Cn1c(C(=O)N2CCCC2)cc2c(=O)n(C)c3ccccc3c21	/	-1	3	/	4	/
CC(=O)[C@H]1[C@@H]2C(=O)N(c3cccc(Cl)c3)C(=O)[C@@H]2[C@H]2c3ccccc3C=CN21	40*	16	/	/	5	-9
Cc1cc(C(=O)NN=C/C=C/c2ccccc2)c(C)o1	10	/	/	/	/	/
NC(=NOS(=O)(=O)c1ccc([N+](=O)[O-])cc1)c1ccncc1	3	/	/	/	/	/
O=C(NN=Cc1ccc(OCc2ccccc2)cc1)c1cc[n+](Cc2ccccc2)cc1	5	/	/	/	/	/
CCN1C(=O)C2(C(C(=O)c3ccc(C)o3)=C(O)C(=O)N2CCCN2CCOCC2)c2ccccc21 (configuration not stated)	46*	1	/	-2	0	20
CCCNC(=O)OC[C@H]1O[C@H](CCON=C[C@@H](OC)[C@H](C)/C=C/CC(=O)OC)C=C[C@@H]1Oc1ccc(OC)cc1	3	/	/	/	/	/
C[C@H]1CN([C@@H](C)CO)C(=O)c2cc(C#Cc3cccnc3)cnc2O[C@H]1CN(C)S(=O)(=O)c1ccccc1F	/	/	-2	/	/	/
Cc1cccc(NC2=C(NC(=O)c3ccccc3)C(=O)c3ccccc3C2=O)c1	52*	-1	/	49	11	42
CN(C[C@H](Cc1ccccc1)N(C[C@H](c1ccccc1)N(CCc1ccccc1)N=O)N=O)N=O	4	-1	9	/	-1	/
COc1ccc(CC(=O)NN=C(C)CC(=O)Nc2ccc3c(c2)OCCO3)cc1	1	/	/	/	/	/
O=C(COc1ccc(Cl)cc1Cl)NCC(=O)NN=Cc1c[nH]c2ccccc12	6	/	/	/	/	/
O=C(NN=C1CC(=NNC(=O)c2ccncc2)c2ccccc21)c1ccncc1	46*	/	/	/	/	77*
Cc1ccc(-n2c(=O)cc(N3CCc4ccccc4C3)[nH]c2=O)cc1	34*	-1	/	0	0	32
CN(C[C@H](c1ccccc1)N(C[C@H](Cc1ccccc1)N(CCc1ccccc1)N=O)N=O)N=O	37*	1	4	/	-2	9
